Assay results: publication PMC7941583 (Cancer Reports, 2020)
The star is where a group is joined. Cbz = O=C(OCc1ccccc1)*; CH2F = FC*

How the values were obtained:
RARγ = molecular target: T1, RARγ (Homo sapiens, UniProt P13631); details: binding affinities of synthetic retinoids; cited from earlier work
T1 sequence (P13631 185-419 limits assumed): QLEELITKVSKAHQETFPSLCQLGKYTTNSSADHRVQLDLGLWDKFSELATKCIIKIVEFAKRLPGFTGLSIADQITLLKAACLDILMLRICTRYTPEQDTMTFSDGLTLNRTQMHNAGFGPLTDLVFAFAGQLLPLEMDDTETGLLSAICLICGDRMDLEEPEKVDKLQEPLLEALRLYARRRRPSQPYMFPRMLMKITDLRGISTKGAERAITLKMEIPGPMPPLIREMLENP

RARα = molecular target: T2, RARα (Homo sapiens, UniProt P10276); details: binding affinities of synthetic retinoids; cited from earlier work
T2 sequence (P10276 183-417 limits assumed): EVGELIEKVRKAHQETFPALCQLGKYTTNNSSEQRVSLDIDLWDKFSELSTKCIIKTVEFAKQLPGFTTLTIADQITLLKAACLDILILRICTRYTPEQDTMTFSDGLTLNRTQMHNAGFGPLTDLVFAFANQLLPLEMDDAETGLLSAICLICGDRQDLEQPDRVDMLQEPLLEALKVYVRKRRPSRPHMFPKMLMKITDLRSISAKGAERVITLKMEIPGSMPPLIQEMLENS

LNCaP cells [1] = assay: Colony forming efficiency, LNCaP; type: cell-based, human; details: Figure 4A
Method in brief: (§1)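 Serum-free adapted cells were trypsinized (0.25% trypsin in PBS, 5 min, 37°C) into single-cell suspensions; suspensions under 90% trypan-blue-viable were discarded. 1000 cells per 65-mm dish were grown 21 days at 37°C, 5% CO2, in RPMI 1640 plus ITS+1 with test compound, refreshed every 5 days. Colonies were fixed in 1% formaldehyde and stained with methylene blue. CFE = colonies/cells inoculated × 100.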

RARβ = molecular target: T3, RARβ (Homo sapiens, UniProt P10826); details: binding affinities of synthetic retinoids; cited from earlier work
T3 sequence (P10826 183-417 limits assumed): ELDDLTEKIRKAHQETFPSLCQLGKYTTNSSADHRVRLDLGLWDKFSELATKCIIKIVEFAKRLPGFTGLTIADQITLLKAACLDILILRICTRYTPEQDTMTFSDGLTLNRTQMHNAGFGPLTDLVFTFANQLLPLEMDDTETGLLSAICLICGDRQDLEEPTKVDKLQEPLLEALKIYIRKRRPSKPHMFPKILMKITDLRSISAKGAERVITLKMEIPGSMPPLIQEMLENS

LNCaP cells [2] = details: previous data; cited from earlier work
PC‐3 cells [3] = assay: Colony forming efficiency, PC‐3; type: cell-based, human; details: PC‐3, Figure 4A
Method in brief: as §1

LNCaP cells [4] = assay: Cell cycle analysis; type: cell-based, human; details: 10^−6 M; for proportion of cells sub‐G0/G1: 48‐hour timepoint
Method in brief: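 Serum-free adapted LNCaP cells treated with test compound over a time course to 48 h. Harvested cells stained with propidium iodide and analysed by flow cytometry. Phases were assigned by DNA content: 2n is G1, 4n is G2/M, and between 2n and 4n is S. Cells below 2n (sub-G1) were scored as apoptotic. Results are percentages of cells per phase.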

LNCaP cells [5] = assay: TUNEL assay of apoptosis; type: cell-based, human; details: for proportion of apoptotic cells (TUNEL): 10^−6 M, 60 hours post‐treatment
Method in brief: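 Serum-free adapted LNCaP cells (5 × 10^5 per 75 cm2 flask) were treated with 10−6 M test compound or vehicle over a time course. Z-VAD-FMK (50 μM) was added 1 h before compound where indicated. Adherent plus floating cells were cytospun and stained by TdT fluorescein in situ labelling. Positive cells were counted per 500 cells in five fields, on three slides per sample; results are % apoptotic cells.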

DU145 cells [6] = assay: Colony forming efficiency, DU145; type: cell-based, human; details: DU145, Figure 4A
Method in brief: as §1

LNCaP cells [7] = assay: Cell growth; type: cell-based, human
LNCaP cells [8] = assay: Adipogenic differentiation; type: cell-based, human
caspase‐9 = assay: Fluorometric caspase‐9 activity in LNCaP lysates; type: cell-based, human; details: 10^−6 M
Method in brief: (§2)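 Serum-free adapted LNCaP cells were treated with 10−6 M test compound, with pan-caspase inhibitor and etoposide arms as indicated. Lysate was mixed with an equal volume of 20 mM HEPES pH 7.5, 10% glycerol, 2 mM DTT containing 50 μM substrate: DEVD-AFC (caspase-3), IETD-AFC (caspase-8) or LEHD-AFC (caspase-9). Background wells lacked lysate. Fluorescence was read at 400 nm excitation/508 nm emission, expressed as fold over control.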

PC‐3 cells [9] = assay: Metabolic activity; type: cell-based, human; details: PC‐3, concentrations of 10^−6 M and above
Method in brief: (§3)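 Serum-free adapted LNCaP, PC-3, DU145 or RWPE-1 cells were seeded at 400 cells/well in RPMI-1640 plus ITS+1. Test compound was added at seeding and again at day 2 by medium change. Viability was read at day 5 as intracellular ATP by luminescence (ViaLight HS). Results are % viable cells relative to vehicle control; at least three experiments in triplicate, mean ± SD.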

caspase‐8 = assay: Fluorometric caspase‐8 activity in LNCaP lysates; type: cell-based, human; details: 10^−6 M
Method in brief: as §2

RWPE‐1 cells = assay: Metabolic activity; type: cell-based, human; details: non‐tumorigenic RWPE‐1 compared with PC cell lines
Method in brief: as §3

LNCaP cells [10] = assay: Metabolic activity; type: cell-based, human; details: concentrations of 10^−6 M and above
Method in brief: as §3

LNCaP cells [11] = assay: Agarose gel electrophoresis of DNA; type: cell-based, human; details: time course
DU145 cells [12] = assay: Metabolic activity; type: cell-based, human; details: DU145, concentrations of 10^−6 M and above
Method in brief: as §3

caspase‐3 = assay: Fluorometric caspase‐3 activity in LNCaP lysates; type: cell-based, human; details: 10^−6 M
Method in brief: as §2

DU145 cells [13] = assay: Cell growth; type: cell-based, human
PC‐3 cells [14] = assay: Cell growth; type: cell-based, human

Molecule | ED50 RARγ (RARγ) | ED50 RARα (RARα) [nM] | colony forming efficiency (CFE), antagonists (LNCaP cells [1]) | ED50 RARβ (RARβ) [nM] | colony forming efficiency (CFE), antagonists (PC‐3 cells [3]) | proportion of apoptotic cells (TUNEL) (LNCaP cells [5]) | colony forming efficiency (CFE), antagonists (DU145 cells [6]) | other results
CCc1ccc(C2=CC(C)(C)Sc3ccc(C#Cc4ccc(C(=O)O)cc4)cc32)cc1 [AGN194310, 4‐[[4‐(4‐Ethylphenyl)‐2,2‐dimethyl‐(2H)‐thiochromen‐6‐yl]‐ethynyl]‐benzoic acid] | 2 nM | 4.3 | diminished the CFE | 5 | diminished the CFE | 35% | diminished the CFE | colony formation (LNCaP cells [2]): inhibited colony formation; proportion of cells in G1 phase (LNCaP cells [4]): gradually increased; proportion of cells in S‐phase (LNCaP cells [4]): fall; proportion of cells sub‐G0/G1 (LNCaP cells [4]): ~60%
CC1(C)CCC(C)(C)c2c1cc(C(=O)Nc1cc(F)c(C(=O)O)c(F)c1)c(O)c2Cl [AGN195183, 4‐(4‐Chloro‐3‐hydroxy‐5,5,8,8‐tetramethyl‐5,6,7,8‐tetrahydronaphthalene‐2‐carboxamido)‐2,6‐difluorobenzoic acid] | >5000 nM | 20.1 |  | >5000 |  |  |  | 
CCOc1c(Br)cc(C(=O)Nc2ccc(C(=O)O)cc2)cc1C(=O)c1ccc(C)cc1 [AGN196996, 4‐(3‐Bromo‐4‐ethoxy‐5‐(4‐methylbenzoyl)benzamido)benzoic acid] | >10 000 nM | 3.9 | neither ATRA, nor the RARα‐selective antagonist AGN196996 (Figure 1, S1C, S1F and Table 1) proved as effective AGN205728 or AGN194310 | 4036 | neither ATRA, nor the RARα‐selective antagonist AGN196996 (Figure 1, S1C, S1F and Table 1) proved as effective AGN205728 or AGN194310 | little evidence of induction of apoptosis | neither ATRA, nor the RARα‐selective antagonist AGN196996 (Figure 1, S1C, S1F and Table 1) proved as effective AGN205728 or AGN194310 | effect of co‐treatment on AGN195183‐mediated growth inhibition (LNCaP cells [7]; 4 days, AGN196996 10^−8 M with AGN195183 10^−8 M): abolished AGN195183‐mediated growth inhibition; effect of co‐treatment with ATRA on proliferation (LNCaP cells [7]; 4 days, AGN196996 10^−8 M with ATRA 10^−8 M): promoted proliferation of LNCaP cells
CC1(C)CCC(C)(C)c2cc(/C(=N\O)c3cc4cc(C(=O)O)ccc4[nH]3)ccc21 [AGN205327, 2‐[(E)‐N‐Hydroxy‐C‐(5,5,8,8‐tetramethyl‐6,7‐dihydronaphthalen‐2‐yl)carbonimidoyl]‐1H‐indole‐5‐carboxylic acid] | 32 nM | 3766.0 |  | 734 |  |  |  | effect on ciglitazone‐induced adipogenesis (LNCaP cells [8]; AGN205327 added later than 48 hours post‐induction): failed to have any effect; inhibition of ciglitazone‐induced adipogenic differentiation (LNCaP cells [8]; ciglitazone (10^−7 M), AGN205327 10^−7 M given between 48 hours pre‐ and post‐addition of ciglitazone): ≤ 70%
Cc1ccc(C2=CCC(C)(C)c3cc(C(/C=C/c4ccc(C(=O)O)cc4)=N/O)ccc32)cc1 [AGN205728, 4‐[(E,3E)‐3‐[8,8‐Dimethyl‐5‐(4‐methylphenyl)‐7H‐naphthalen‐2‐yl]‐3‐hydroxyiminoprop‐1‐enyl]benzoic acid] | 3 nM | 2400.0 | diminished the CFE | 4248 | diminished the CFE | 40% | diminished the CFE | activation of caspase‐9 (caspase‐9): failed to activate; metabolic activity (PC‐3 cells [9]): abolishing metabolic activity; activation of caspase‐8 (caspase‐8): failed to activate; response of metabolic activity (RWPE‐1 cells): significantly diminished response; metabolic activity (LNCaP cells [10]): abolishing metabolic activity; DNA fragmentation pattern (LNCaP cells [11]): discrete laddering pattern that is typical of cells undergoing apoptosis; metabolic activity (DU145 cells [12]): abolishing metabolic activity; activation of caspase‐3 (caspase‐3): failed to activate; proportion of cells in G1 phase (LNCaP cells [4]): gradually increased; proportion of cells in S‐phase (LNCaP cells [4]): fall; proportion of cells sub‐G0/G1 (LNCaP cells [4]): ~40%
CC1=C(/C=C/C(C)=C/C=C/C(C)=C/C(=O)O)C(C)(C)CCC1 [ATRA, All‐trans‐retinoic acid] |  |  |  |  |  |  |  | effect on cell growth (LNCaP cells [7]; 10^−8 M and above): progressively diminished cell growth; increase in cell numbers (LNCaP cells [7]; 5 days, 10^−11‐10^−9 M): up to 1.5 fold; effect on cell growth (DU145 cells [13]; DU145, 10^−8 M and above): progressively diminished cell growth; increase in cell numbers (DU145 cells [13]; DU145, 5 days, 10^−11‐10^−9 M): up to 1.5 fold; effect on cell growth (PC‐3 cells [14]; PC‐3, 10^−8 M and above): progressively diminished cell growth; increase in cell numbers (PC‐3 cells [14]; PC‐3, 5 days, 10^−11‐10^−9 M): up to 1.5 fold
O=C(Nc1ccccc1)c1cc([N+](=O)[O-])ccc1Cl [GW9662] |  |  |  |  |  |  |  | inhibition of accumulation of lipid droplets (LNCaP cells [8]; differentiation medium, day 14, AGN205327 10^−7 M, GW9662 10^−5 M): of a similar order
Cbz-Val-Ala-Asp-CH2F [reference compound] |  |  |  |  |  |  |  | effect of pre‐treatment on AGN205728‐induced apoptosis (TUNEL) (LNCaP cells [5]; Z‐VAD‐FMK 5 × 10^−5 M, AGN205728 10^−6 M): failed to diminish induction of apoptosis by AGN205728
